Screens: PubChem BioAssay, several laboratories
proKLK7 act: activators of human kallikrein-7 zymogen. actives 0.9% (n = 370,000). purified proKLK7, EDANS-DABCYL substrate fluorescence; 100% is mature enzyme control, 0% vehicle. activation, % at 7 µM. P49862;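 active means activation above the mean of all tested compounds plus 3 SD, computed per campaign excluding outliers beyond control limits, cut at about 13% in these data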
CRFR2-BP antag: antagonists of CRF-binding protein/CRF-R2 receptor complex. HEK293 CRF-R2/CRF-BP, CRF-induced calcium fluorescence. inhibition, % at 11.8 µM. actives 0.59% (n = 350,000). AID 588475;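 active means inhibition of the ligand-induced calcium signal above about 50% at the single tested concentration, limit read from the data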
NRP1-CendR mod: alters CendR peptide binding to human NRP-1 | O14786 | FAM-RPARPAR peptide binding to NRP-1, fluorescence polarization | inhibition, % at 25 µM | actives 0.85% (n = 360,000) | AID 602438;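 active means inhibition or corrected inhibition above about 18%, plus a signal ratio from 0.5 to 1.5, limit read from the data, passing the limit was not always enough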
Target sequence (O14786 whole entry, looked up): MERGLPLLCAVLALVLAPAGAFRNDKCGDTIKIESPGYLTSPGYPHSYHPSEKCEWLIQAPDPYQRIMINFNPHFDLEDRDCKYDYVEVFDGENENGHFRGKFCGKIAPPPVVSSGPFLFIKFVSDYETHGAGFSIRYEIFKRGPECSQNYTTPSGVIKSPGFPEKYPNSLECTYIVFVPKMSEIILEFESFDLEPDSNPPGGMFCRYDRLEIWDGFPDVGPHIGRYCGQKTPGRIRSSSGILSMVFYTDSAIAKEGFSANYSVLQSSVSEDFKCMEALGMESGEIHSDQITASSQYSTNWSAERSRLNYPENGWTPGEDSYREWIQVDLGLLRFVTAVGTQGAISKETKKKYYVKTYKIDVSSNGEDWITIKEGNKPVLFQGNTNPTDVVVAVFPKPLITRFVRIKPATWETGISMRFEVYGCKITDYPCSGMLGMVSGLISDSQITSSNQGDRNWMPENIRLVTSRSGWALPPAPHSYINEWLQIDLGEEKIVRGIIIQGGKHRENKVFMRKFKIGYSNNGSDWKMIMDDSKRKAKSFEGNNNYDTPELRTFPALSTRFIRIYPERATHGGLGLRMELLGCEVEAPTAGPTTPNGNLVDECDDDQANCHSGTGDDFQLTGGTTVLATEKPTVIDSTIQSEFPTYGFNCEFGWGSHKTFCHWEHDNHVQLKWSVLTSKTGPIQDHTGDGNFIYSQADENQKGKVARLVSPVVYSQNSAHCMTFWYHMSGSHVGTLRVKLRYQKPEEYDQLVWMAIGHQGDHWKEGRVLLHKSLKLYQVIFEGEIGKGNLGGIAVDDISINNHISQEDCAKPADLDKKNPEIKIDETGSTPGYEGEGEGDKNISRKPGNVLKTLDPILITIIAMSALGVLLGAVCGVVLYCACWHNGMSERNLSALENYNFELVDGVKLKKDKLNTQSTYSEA
CRFR2-BP ag: CRF-BP/CRF-R2 complex agonism; activation, % at 13.2 µM; actives 0.46% (n = 350,000); HEK293 CRF-R2/CRF-BP, calcium dye fluorescence (FLIPR); percent of saturating CRF peptide response;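 active means activation of at least 50%, plus an integration ratio under a set limit after plate pattern correction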;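 further: plate controls were neutral control wells without compound for no effect and CRF at EC100 for full effect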
DDE Tn7 FP inh: DD(E)-Tn7 binding inhibition, primary FP screen | P02675 | FP displacement of FITC-Tn7 peptide from fibrin DD(E); 0% = median of compound wells per plate | inhibition, % at 8.3 µM | actives 0.13% (n = 370,000) | AID 720508;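 active means inhibition above the mean of compounds falling within the control limits plus 3 SD of them, cut at about 14% in these data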;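 further: 0% = plate median of compound wells and 100% = 10 µM Aha-Tn7 peptide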
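Assay system: Human clot-derived fibrin DD(E) complex | Buffer or medium: Tris/NaCl/CaCl2 buffer, pH 7.8 | Repeats: One replicate per compound | Benchmarks: Aha-Tn7 high control | Measure: % inhibition scaled between sample-field median and high-control FP | Schedule: 10 min plus 3 h, room temperature | Signal: Fluorescence polarization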
Tn6 DDE FP: inhibitors of Tn6 peptide binding to human fibrin DD(E); actives 0.21% (n = 370,000); P02675; inhibition, % at 8.3 µM; Fibrin DD(E) TRITC-Tn6 fluorescence polarization displacement;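 active means inhibition above a per-campaign cutoff: mean of compounds within control limits plus 3 SD, cut at about 15% in these data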;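 further: 0% = median of all compound wells on the plate and 100% = blocking peptide control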
proKLK7 act conf: confirmation of human kallikrein-7 zymogen activators; activation, % at 7 µM; AID 686949; purified proKLK7, EDANS-DABCYL substrate fluorescence; scaled: vehicle 0, mature enzyme 100; shares compounds with proKLK7 act; actives 68% (n = 3,200);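 active means activation, as change over the incubation, above the mean of all tested compounds plus 3 SD, cut at about 13% in these data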
EDANS-DABCYL int: fluorescence interference counter-screen for KLK7 activators | shares compounds with proKLK7 act | EDANS-DABCYL substrate fluorescence interference, no enzyme, 4 h; solvent 0%, active enzyme control 100% | activation, % at 7 µM | actives 80% (n = 3,200);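 active means activation above the all-compound mean plus 3 SD, ignoring values outside control-based bounds, cut at about 4.8% in these data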;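 further: value is the 4 h activation minus the activation read at time zero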
EDANS interf: EDANS fluorescence interference in dose response, no enzyme; shares compounds with proKLK7 act; EDANS-DABCYL peptide fluorescence interference; EC50, µM; actives 20% (n = 250);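 active means compounds that raise the fluorescence signal in this interference counterscreen, with EC50 at or below 10 µM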;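 further: intact quenched peptide substrate alone read at 355 nm excitation and 520 nm emission; signal is fluorescence gain from T0 to T4 after four hours at room temperature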
Numbers without * were called inactive; . = no result given. A selection: hits, their analogues and other compounds. The true share with any hit is near 2.9%.

SMILES	proKLK7 act	CRFR2-BP antag	NRP1-CendR mod	CRFR2-BP ag	DDE Tn7 FP inh	Tn6 DDE FP	proKLK7 act conf	EDANS-DABCYL int	others
Cc1oc2cc(OC(=O)c3ccco3)ccc2c(=O)c1-c1nc2ccccc2n1C	16*	1	-15	-2	-3	2	115*	104*
CCCCN1C2=C(C(=O)CC(C)(C)C2)C(c2ccccc2)C2=C1c1ccccc1C2=O (stereo not drawn)	0	8	-28	-3	4	8	.	.
O=C(OCc1ccccc1)N1C=CC2CC1c1c(Cl)cccc12 (stereo not drawn)	-1	14	6	3	11	2	.	.
CC(C)(C)OC(=O)[C@H](Cc1ccccc1)NC(=O)c1[nH]cnc1C(=O)N[C@@H](Cc1ccccc1)C(=O)OCc1ccccc1	1	-11	16	2	-1	-8	.	.
O=C(Nc1cccn(Cc2c(Cl)cccc2Cl)c1=O)c1ccc(Cl)cc1Cl	-13	13	-15	-1	7	-3	.	.
COC(=O)c1ccc(-c2nc3ccccc3[nH]2)cc1	43*	-6	-10	0	-8	2	79*	73*
COC1=C[C@H](C(=O)NCc2ccc(Br)cc2)C(C)C(c2ccccc2)CC1=O (stereo partly drawn)	0	.	.	.	7	0	.	.
CCOC(=O)COc1ccc2c(c1)C(=O)CC1(CCN(C(C)=O)CC1)O2	22*	9	-1	2	-7	3	26*	43*
COC(=O)[C@]12C[C@H](CC(=O)N3CCC(c4ccccc4)CC3)C(=O)N(Cc3ccc(Cl)cc3Cl)C1=C[C@H](C(C)(C)C)O[C@@H]2C	1	.	.	.	9	7	.	.
COc1ccc(CC(=O)NCc2ccc3c(c2)cc(C)n3C)cc1OC	0	8	8	2	6	0	.	.
Nc1cccc2c1C(=O)N(C(=O)c1cccc(S(=O)(=O)N3CCCCCC3)c1)C2=O	19*	36	6	5	2	-8	258*	269*
COCCCNC(=S)N/N=C/c1ccc(N(C)C)cc1	26*	7	-2	0	1	-7	41*	41*
OCCCc1nc2n(n1)C(c1ccccc1)C=C(c1ccccc1)N2 (stereo not drawn)	.	-14	-2	22	.	.	.	.
Nc1c(Cl)cc(Cl)cc1C(=O)OCC(=O)NC1CC1	22*	-3	2	-1	2	-1	36*	33*
Cc1ccccc1N1CCN(C2=Nc3ccccc3Sc3ccccc32)CC1	-1	.	.	.	-5	-2	.	.
O=C1NN(c2ccc(Br)cc2)C(=O)/C1=C\c1ccc(O)cc1O	157*	-24	-70	-1	-2	1	181*	196*
CC1(C)Oc2ccc(C(=O)NCCCN3CCCC3)cc2NC1=O	0	.	.	.	-2	4	.	.
O=C(Cc1c[nH]c2ccccc12)Nc1ccc(Nc2cccnc2)c(-c2cc(F)cc(F)c2)c1	-1	.	.	.	6	3	.	.
COc1ccc(-c2cccc3c4c([nH]c23)[C@@H]2C[C@H]3[C@@H](C(=O)N2CC4)[C@H](C)ON3C)cc1	0	.	.	.	4	-3	.	.
O=C1c2ccccc2NC(c2ccccn2)N1c1ccccc1F (stereo not drawn)	18*	0	0	-2	-4	-3	22*	22*
Cc1oc2cc3oc(=O)c(CCC(=O)NCCCC(=O)O)c(C)c3cc2c1C	14*	10	6	2	3	-9	24*	22*
COc1ccc(-c2cc(C(=O)N(C)CC(=O)Nc3ccccc3C(F)(F)F)c3ccccc3n2)cc1OC	14*	-9	-8	-4	3	-3	2	9.0*
COc1ccc(N2C(=O)CC(N3CCN(Cc4ccc5c(c4)OCO5)CC3)C2=O)cc1 (stereo not drawn)	53*	7	9	3	4	-9	0	0
CN(C(=O)c1cn(C)c2ccccc12)c1ccc(Oc2cccnc2)cc1	0	.	.	.	1	-4	.	.
CC[C@]12c3[nH]c4cc(-c5ccco5)ccc4c3CCN1C(=O)[C@@H](CC(=O)NC(C)(C)C)C[C@@H]2C(=O)N1CCN(C(=O)C2CC2)CC1	144*	0	-25	-1	1	2	203*	163*
SMILES	proKLK7 act	CRFR2-BP antag	NRP1-CendR mod	CRFR2-BP ag	DDE Tn7 FP inh	Tn6 DDE FP	proKLK7 act conf	EDANS-DABCYL int	others
Nc1ccc2ccc(O)cc2c1	1	18	-5	-2	-4	-16	.	.
O=C1CCCC2=C1C(c1ccncc1)n1c(nc3ccccc31)N2 (stereo not drawn)	47*	-5	7	-1	-8	0	63*	75*
COc1ccccc1C1C=C(c2ccc(Cl)cc2)Nc2nc(N3C(=O)CCC3=O)nn21 (stereo not drawn)	6	-25	-10	47	-3	6	.	.
O=C1/C(=C/C=C/c2ccccc2)Oc2c1ccc(O)c2CN1CCN(CCO)CC1	-1	-14	-107	18	0	-3	.	.
COC(=O)C1CN(Cc2cn(CCC3OCCO3)nn2)CCS(=O)(=O)N1Cc1ccc(Cl)cc1 (stereo not drawn)	0	.	.	.	-7	4	.	.
O=C(NCc1ccc(F)c(F)c1)C1CCCN(c2nc3ccccc3o2)C1 (stereo not drawn)	0	.	.	.	0	-10	.	.
CC1CC(=O)C2=C(C1)Nc1nc3ccccc3n1C2c1cccnc1 (stereo not drawn)	76*	-3	0	-4	-3	-8	64*	72*
CCOc1ccc(/C=C(\C)C(=O)c2c(C)cc(C)[nH]c2=O)cc1	28*	-4	9	-1	-6	-5	0	0
Cc1cccc2cc(C#N)c(SCCN3CCCCC3)nc12	.	-24	.	4	.	.	.	.
COC(=O)C1CN(Cc2ccc(OC)cc2)CCS(=O)(=O)N1Cc1cn(Cc2ccc(C)cc2)nn1 (stereo not drawn)	0	.	.	.	0	-4	.	.
COc1ccc(-n2c(SCC(=O)Nc3ccc(Oc4ccccc4)cc3)nnc2-c2ccc(C)cc2)cc1	0	.	.	.	2	-11	.	.
